Source: PubChem BioAssay (Broad Institute)
Only some compounds are listed: those with a hit (about 2% of all), similar ones and a draw of the others.
Ecoli rRNA inh = inhibitors of bacterial rRNA selective over humanized ribosomes; E. coli WT GFP vs humanized-ribosome RFP mutants, fluorescence, 24 h; hits give low values; DMSO median 0, no signal -100; GFP signal change (wild-type ribosome), % (concentration not given with the values); 350,000 compounds, 1.6% hits;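 active = significant combined selectivity score with lowered wild-type GFP, culture density cut under 30%, mutant RFP and density less affected; inactive = any of these conditions unmet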
RAD54 branch = blocks human RAD54 Holliday junction branch migration; 360,000 compounds, 0.14% hits; inhibition, % at 10.4 µM; FAM/BHQ fluorescence;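 active = mean normalized replicate activity at least 40 and at least half of replicates scoring 40 or more; inconclusive = only one of the two criteria met; inactive = mean below 40 and under half of replicates reaching 40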;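 also: inhibitors cause a drop in the FAM fluorescence signal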
Target sequence (Q92698 whole entry, looked up): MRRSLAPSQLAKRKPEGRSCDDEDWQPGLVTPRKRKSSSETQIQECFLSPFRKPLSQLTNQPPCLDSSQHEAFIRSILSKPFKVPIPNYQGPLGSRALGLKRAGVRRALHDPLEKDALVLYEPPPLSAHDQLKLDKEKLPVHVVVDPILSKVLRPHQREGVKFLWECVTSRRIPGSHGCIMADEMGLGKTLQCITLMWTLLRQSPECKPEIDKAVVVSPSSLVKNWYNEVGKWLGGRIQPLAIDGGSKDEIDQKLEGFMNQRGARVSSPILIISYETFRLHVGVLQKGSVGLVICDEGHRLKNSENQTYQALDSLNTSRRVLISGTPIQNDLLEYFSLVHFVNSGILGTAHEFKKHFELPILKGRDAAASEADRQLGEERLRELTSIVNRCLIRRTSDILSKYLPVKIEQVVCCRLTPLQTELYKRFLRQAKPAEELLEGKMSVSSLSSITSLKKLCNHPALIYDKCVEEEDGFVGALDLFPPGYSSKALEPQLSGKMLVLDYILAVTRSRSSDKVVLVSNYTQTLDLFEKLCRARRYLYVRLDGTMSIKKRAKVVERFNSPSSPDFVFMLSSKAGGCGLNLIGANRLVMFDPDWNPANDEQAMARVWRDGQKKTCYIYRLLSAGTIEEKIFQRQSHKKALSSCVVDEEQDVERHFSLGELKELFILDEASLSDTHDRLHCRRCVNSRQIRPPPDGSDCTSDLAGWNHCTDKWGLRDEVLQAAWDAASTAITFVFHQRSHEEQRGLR
PglD inh = inhibitors of Campylobacter jejuni PglD acetyltransferase | purified PglD enzyme, DTNB colorimetric CoA detection | inhibition, % at 12.5 µM | 360,000 compounds, 0.098% hits; in the data active = inhibition above about 16%, passing the limit was not always enough; inconclusive = no clear call, values can overlap the other calls
E-sel inducer = induces E-selectin expression in human endothelial cells; HUVEC E-selectin immunofluorescence imaging; normalized: neutral wells 0, TNF-alpha wells 100; activation, % at 7.58 µM; 260,000 compounds, 0.37% hits;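 active = mean E-selectin-positive cell signal at least 10% of the positive control, reached in at least 60% of replicates, without over 20% cell loss; inconclusive = no rule given, readout overlaps actives, possibly toxicity-flagged; inactive = the rest, including those meeting only one limit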
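Assay system: HUVEC, human umbilical vein endothelial cells / Amount: 3,000 HUVEC/well / Controls: TNF-alpha positive control, DMSO neutral control / Compound dosing: single concentration / Medium: EGM-2 over gelatin coat / Evaluation: percent E-selectin-positive cells / Signal: immunofluorescence imaging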
RAD52 anneal inh = blocks human RAD52 DNA annealing; P43351; recombinant RAD52 DNA annealing, FRET fluorescence; inhibition, % at 18.7 µM; 360,000 compounds, 0.46% hits;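 active = every replicate showing at least 50% inhibition; inconclusive = mean inhibition at least 50% but not in every replicate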
Xi reactivation = reactivates the inactive X chromosome in mouse fibroblasts; AID 743238; XiGFP mouse fibroblasts, % GFP-positive cells imaging, 3 d; cells co-treated with 5-aza-dC sensitizer; scaled so ellipticine positive control = 100%; 360,000 compounds, 0.055% hits; activation, % at 7.58 µM;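 active = mean normalized replicate activation at least 10% and every replicate at or above 10%; inconclusive = only one of the two criteria met; inactive = mean below 10% and not all replicates reach 10%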
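assay system = SV40-immortalized XiGFP fibroblast cells, line 68-5-11 | buffer or medium = DMEM plus 5-aza-dC sensitizer | doses = single-point pinned compound dosing | times = 3-day compound exposure, then 15 min fixation at room temperature | benchmarks = positive control ellipticine, 6 µM final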
RAD52 DNA ctr = binds DNA, flagging false RAD52 inhibitor hits. 1,000 compounds, 8% hits. AID 652128. AC50, µM. Salmon sperm DNA/acridine orange FP displacement, DNA binding. shares compounds with RAD52 anneal inh;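 active = fitted half-maximal concentration for signal loss at or below twice the highest dose tested, in every separate run, actives reach about 64 µM in these data; inconclusive = runs disagree, or flat partial signal loss, or poor fit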
A number is an active result; 0 = inactive; ? = inconclusive; - = not tested or not shown.

SMILES	Ecoli rRNA inh	RAD54 branch	PglD inh	E-sel inducer	RAD52 anneal inh	Xi reactivation	RAD52 DNA ctr
CC(C)NC(=O)Nc1ccc2c(c1)CC(=O)N(C)C[C@@H](C)[C@H](CN(C)S(C)(=O)=O)O2	0	-	-	-	-	0	-
Oc1c(CN2CCCCC2)ccc2cccnc12	-13.4	0	0	0	63.0	0	0
Cc1ccc(-c2ccc([C@H]3[C@@H](CO)N4CCCCN(Cc5ccccn5)C[C@H]34)cc2)cc1	0	0	0	0	0	0	-
CCN1CCN(c2cc(C)c3cc(NC(=S)N4CCOCC4)ccc3n2)CC1	0	-	-	0	78	0	0
CC(=O)NC12CC3CC(C1)CC(C(=O)Nc1nccs1)(C3)C2	-	0	0	-	-	-	-
Oc1ccccc1C=NCCN1CCN(CCN=Cc2ccccc2O)C1c1ccccc1O (stereo unspecified)	0	0	0	0	66	0	0
C[C@H](CO)N1C[C@H](C)[C@@H](CN(C)Cc2ccc3cccnc3c2)OCc2cn(nn2)CCCC1=O	0	-	-	0	-	0	-
O=C(COC(=O)CSc1cccc2cccc(Cl)c12)Nc1ncc(C(F)(F)F)cc1Cl	0	-	-	-	0	0	-
COc1ccc(CN(C)C[C@H]2Oc3ccc(NC(=O)Cc4ccccc4)cc3C(=O)N([C@@H](C)CO)C[C@H]2C)cc1	0	0	0	0	0	0	-
CCNC(=S)N1CCN(CCN2C(=O)c3cccc4cccc(c34)C2=O)CC1	0	0	0	0	0	0	-
C(#Cc1ccccc1)C[N+]1(CC#Cc2cccc3ccccc23)CCCC1	0	-	-	0	65.9	0	0
O=[N+]([O-])c1ccc2c(c1)nnn2-c1ccccc1	0	0	0	-	0	0	-
Cc1cc(N)ccc1NC(=O)CN1CCCC1	0	0	0	0	100.7	0	0
CCc1nc2ccc(C(=O)Nc3cc(-c4ccccc4)ccc3OC)cn2c1N(CCN(C)C)CC1CC1	0	0	0	0	63	0	0
C[C@@H]1CN([C@H](C)CO)C(=O)c2cc(-c3ccncc3)cnc2O[C@@H]1CN(C)S(=O)(=O)c1ccccc1	0	0	0	0	0	0	-
CCOC(=O)CCc1c(C)nc(SCc2ccc(C(=O)O)cc2)c(C#N)c1C	0	0	0	0	96.5	0	0
CCN1CCN(Cc2ccc(NC(=O)c3cccc(-c4ccc5nc(NC(=O)C6CC6)sc5n4)c3)cc2C(F)(F)F)CC1	0	-	-	0	66.6	0	0
Cc1ccc(-c2nnnn2-c2ccc(C)cc2)cc1	0	-	-	-	0	0	-
CCC(C)Sc1ccc([C@H]2N[C@@](Cc3ccccc3)(C(=O)OC)[C@H]3C(=O)N(C)C(=O)[C@@H]23)cc1 (stereo partly specified)	0	0	0	0	97.8	0	0
C[C@H]1CN([C@@H](C)CO)C(=O)Cc2cc(NC(=O)Cc3cn(C)c4ccccc34)ccc2O[C@H]1CN(C)C(=O)Nc1ccc(C(F)(F)F)cc1	0	0	0	0	0	0	-
CCNC(=O)C[C@H]1CC[C@@H]2[C@H](COC[C@H](O)CN2C(=O)C2CC2)O1	0	0	0	0	0	0	-
Oc1ccccc1C=NCCCCCCN=Cc1ccccc1O	0	0	0	0	59	0	0
C[C@@H]1CN([C@H](C)CO)C(=O)c2cc(NS(=O)(=O)c3cccs3)ccc2O[C@@H](C)CCCCO[C@@H]1CN(C)Cc1ccc(C(=O)O)cc1	0	0	0	0	0	0	-
CCN(CC)CCOC(=O)c1ccc([N+](=O)[O-])cc1	0	-	-	0	0	0	-
CCCCc1ccc(Nc2nc(CCC)cc(=O)[nH]2)cc1	-	0	0	-	-	-	-
OC[C@@H]1CN(Cc2ccc3c(c2)OCO3)C[C@H](n2cnc3c(N4CCCC4)ncnc32)O1	0	0	0	0	86.0	0	0
O=C(Nc1ccc2nc(-c3ccccn3)[nH]c2c1)C1CCCCC1	-	0	0	-	-	-	-
CCCOc1cc(N)ccc1C(=O)OCCN(CC)CC	-	0	0	0	62.4	0	0
CN1c2ccc(Br)cc2[C@@H]2[C@@H](CCN2C(=O)Cc2cccnc2)[C@@H]1CO	0	0	0	0	0	0	-
